Results of several laboratories.
Compare with care: the assays were run in different laboratories.
Target: Calcium/calmodulin-dependent protein kinase kinase 1 (CAMKK1, Homo sapiens, UniProt Q8N5S9)

C[C@@H](c1ccc(-n2cnc3c(N)ncnc32)cc1)N1CCc2nn(C)c(Cc3ccccc3)c2C1=O
remaining binding (binding; competition with immobilised ligand; 0.1 µM): 100%

C[C@H]1CCN(c2nccc(-c3cnn4ncccc34)n2)C1
remaining binding (binding; 1 µM): 91%

COc1cnc(Nc2cccc(S(N)(=O)=O)c2)nc1N1CCN(c2ccccc2)C(=O)C1
remaining binding (binding; competition with immobilised ligand; 1 µM): 100%

CNCc1ccccc1-c1csc([C@H](C)Nc2nc(C)nc3cc(OC)c(OC)cc23)c1
remaining binding (cell-free assay; competition with immobilised ligand; 1 µM): 99%

c1cncc(-c2cccc(Nc3nccc(NC4CCCCC4)n3)c2)c1
remaining binding (binding; competition with immobilised ligand; 10 µM): 68%

CN(c1nccc(-c2cnn3ncccc23)n1)C1CC1
remaining binding (binding; 1 µM): 100%

COc1cnc(Nc2cccc(S(N)(=O)=O)c2)nc1N1CCN(c2ccccc2)CC1
remaining binding (binding; competition with immobilised ligand; 1 µM): 92%

O=C(NCC1CCOCC1)c1n[nH]cc1NC(=O)c1c(F)cccc1F
remaining binding (binding; competition with immobilised ligand; 1 µM): 88%

Nc1ncc2c(n1)-c1c([nH]c3ccc(C#CC4CC4)cc13)CCCC2
remaining binding (binding; competition with immobilised ligand; 1 µM): 98%

CCN1CCN(Cc2ccc(C(=O)Nc3ccc(C)c(Oc4ccc5c(c4)CC(=O)N5)c3)cc2C(F)(F)F)CC1
remaining binding (binding; competition with immobilised ligand; 1 µM): 100%

CC(=O)Nc1c(C(C)=O)c(=O)n(C)c2nc(-c3ccc(Cl)cc3Cl)c(-c3ccc(Cl)cc3)cc12
remaining binding (cell-free assay; competition with immobilised ligand; 1 µM): 100%

O=C(c1ccc(Nc2ncc(Cl)c(-c3ccc(Cl)s3)n2)cc1)N1CCC(N2CCCC2)CC1
remaining binding (binding; competition with immobilised ligand; 1 µM): 86%

O=C(Nc1cccnn1)N1CC(C/C=C/c2cncc(Oc3ccc(C(F)(F)F)cn3)n2)C1
remaining binding (cell-free assay; competition with immobilised ligand; 1 µM): 100%

c1cnn2ncc(-c3ccnc(N4CCC45COC5)n3)c2c1
remaining binding (binding; 1 µM): 97%

CS(=O)(=O)NCC[C@H](NC(=O)c1cncc2c1cnn2-c1ccc(F)cc1)c1ccnc(S(C)(=O)=O)c1
remaining binding (cell-free assay; competition with immobilised ligand; 1 µM): 100%

CN(CCCC(F)(F)F)c1nccc(-c2cnn3ncccc23)n1
remaining binding (binding; 1 µM): 100%

Cc1noc([C@H]2C[C@@H](c3ccc(C(F)(F)F)cc3)CN(C(=O)N3CCS(=O)(=O)C3)C2)n1
remaining binding (cell-free assay; competition with immobilised ligand; 1 µM): 100%

O=C(c1ccc(Nc2nccc(-c3cc4ccccc4s3)n2)cc1)N1CCC(N2CCCC2)CC1
remaining binding (binding; competition with immobilised ligand; 1 µM): 93%

CN(C)c1nccc(-c2cnn3ncccc23)n1
remaining binding (binding; 1 µM): 78%

Cc1cnc(Nc2ccc(C(=O)N3CCC(N4CCCC4)CC3)cc2)nc1-c1cc2ccccc2s1
remaining binding (binding; competition with immobilised ligand; 1 µM): 79%

Cc1cc(C)c(-n2ccn3nc(-c4cccnc4)cc23)cc1NC(=O)c1cc(C#N)cc(S(F)(F)(F)(F)F)c1
remaining binding (cell-free assay; competition with immobilised ligand; 0.1 µM): 93.6%

N[C@@H]1CCN(c2nccc(-c3cnn4ncccc34)n2)C1
remaining binding (binding; 1 µM): 100%
